Data as given in the array DNA melting data of Ke et al. (doi:10.1101/2024.01.08.574731).

How the values were obtained:
[1] = melting temperature; fluorescence melt of hairpins on a sequencing array, two-state fit, raised by 9.35 °C to match UV melts; settings: sodium 0.088 M
Procedure, shortened: (§1)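 In 50 mM Na-HEPES pH 8.0 containing 25 mM NaCl, hairpins from the library on a sequenced MiSeq flow cell were imaged for Cy3 fluorescence at 2.5 °C steps up to 60 °C, with Cy3 and quencher oligos annealed. After normalisation to pre-quench Cy3 and to control constructs, two-state fits with bootstrapping gave melting temperature and folding enthalpy. Four replicates were combined by inverse-variance weighting, and fitted temperatures were shifted up by 9.35 °C to match UV melts.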

[2] = folding enthalpy; higher = less favourable; fluorescence melt of hairpins on a sequencing array, two-state fit; settings: sodium 0.088 M
Procedure, shortened: as §1

Sequence | Tm [1] [°C] | folding enthalpy [2] [kcal/mol]
GGTTCCGAAAGGAGGACC ((((((....)))..))) | 38.1 | -18.8
GATTTGAAAAAATC (((((....))))) | 34 | -13.9
GAGATCCGAAAGGACCTC (((.(((....))).))) | 47.1 | -28.4
GGAGCCGAAAGGCTTCC ((((((....))).))) | 60.3 | -14.6
GATCTCCATAGAGATC ((((((....)))))) | 56.8 | -33.4
GGGCCAGCGAAAGCTCCC (((..(((....)))))) | 40.3 | -14.5
GCGACCTTTCGC ((((....)))) | 47 | -21.4
GACTACGGAAACGTGGTC (((.(((....))).))) | 52 | -42.8
GATCGATTTATCGATC ((((((....)))))) | 59.7 | -44.8
GATCAGGGATCTGATC ((((((....)))))) | 57.1 | -29.1
GGCAGCGAAAGCTCCGCC ((((((....)))..))) | 56 | -19.2
GGTATCGGAAACGGTACC ((((.((....)).)))) | 51.6 | -40.6
GATCAGTCGCTGATC ((((((...)))))) | 49.8 | -29.6
GATCGATAAGTCGATC ((((((....)))))) | 52.5 | -44
GATCATAATATGATC ((((((...)))))) | 46.3 | -30.7
GCTCACGAAAGTGAAGC ((((((....))).))) | 56 | -29
GATCCTAGGAAGGATC ((((((....)))))) | 50.1 | -32.8
GTCCCTGGAAACAGGAAC ((.((((....)))).)) | 36.1 | -21.6
GGGTTGGCGAAAGCCCCC (((..(((....)))))) | 46.3 | -15.3
GCATGCGAAAGCACTTGC ((((((....)))..))) | 37.7 | -15.4
GCTGTCGAAAGACAGAGC ((((((....)))..))) | 54.8 | -13.6
GATCACCCGGGTGATC ((((((....)))))) | 59 | -51.9
GCTTCGCGAAAGCCCAGC (((..((....))..))) | 31.2 | -7.98

Sequence | Tm [1] [°C] | folding enthalpy [2] [kcal/mol]
GAAGCCGCGAAAGCGTTC (((..(((....)))))) | 26.3 | -11
GGTCGACGAAAGTCAACC (((.(((....))).))) | 49.9 | -32.2
GCGTAGCGAAAGCATCGC (((..((....))..))) | 55.1 | -15.4
GGAGACGAAAGTCGGTCC ((((((....)))..))) | 39.8 | -12.3
GATCCTAATTAGGATC ((((((....)))))) | 52 | -45.2
GTACGTGGAAACATGTAC ((((.((....)).)))) | 47.5 | -34.1
GACTGCGAAAGCAGGGTC ((((((....)))..))) | 62.2 | -12.4
GGACTTGGAAACGAGTTC (.(((.(....).))).) | 32.9 | -21.5
GACAGACCGAAAGGTGTC (((..(((....)))))) | 44.3 | -19.5
GCTAACGAAAGTTATAGC ((((((....)))..))) | 36 | -24.2
GATCTACGTTTAGATC ((((((....)))))) | 39.1 | -32.4
GGAAGCGAAAGCTCTCC ((((((....))).))) | 43.5 | -16.2
GATCGATATTTCGATC ((((((....)))))) | 53.1 | -44.3
GCAGCCGAAAGGCAGTGC ((((((....)))..))) | 50.6 | -17.4
GGTACTGGAAACAGTATC (.(((((....))))).) | 44.4 | -21.3
GTGCCCGAAAGGGGCCAC ((((((....)))..))) | 47.7 | -10.9
GTGGGTGGAAACGCCCAC (((((.(....).))))) | 61.8 | -40.3
GCTGTGCGAAAGCAACGC ((..(((....)))..)) | 49.9 | -13.7
GATCCATACCTGGATC ((((((....)))))) | 52.1 | -36.8
GGGAACGAAAGTTAACCC ((((((....)))..))) | 35.1 | -19.8
GTTGGGGGAAACCCCAGC (.(((((....))))).) | 49.8 | -17.3
GTATATGGAAACGTATAC (((((.(....).))))) | 35.2 | -24.4
GCCTTTCGAAAGAACGGC (((.(((....))).))) | 48.8 | -39.5

Sequence | Tm [1] [°C] | folding enthalpy [2] [kcal/mol]
GATCGATCGTCGATC ((((((...)))))) | 51.7 | -28.7
CGGACGGAAACGTAACCG ((((((....)))..))) | 36.1 | -28.7
GGGCCCGGAAACAGGCCC (((((.(....).))))) | 59.1 | -34.2
GTGTTCGGAAACGAGCAC (((.(((....))).))) | 53.8 | -40.4
GTCCCCGAAAGGGATGAC ((((((....)))..))) | 44.8 | -14.6
GAGCCGGGAAACCGGCCC (.(((((....))))).) | 48.2 | -9.15
GGTGTCGAAAGACTCACC ((((((....)))..))) | 39.1 | -17.6
GTTAAACGAAAGTTAAAC (((.(((....))).))) | 34.2 | -17.7
GGTACAGGAAACTGTACC (((((((....))))))) | 59.3 | -44.5
GTTTGCCGAAAGGCGAAC (((.(((....))).))) | 61.9 | -28.3
GCATCCGAAAGGAGCTGC ((((((....)))..))) | 50.6 | -19.2
GGAGCAGGAAACTACTCC ((((.((....)).)))) | 41.1 | -27.4
GGGTAACGAAAGTTCCC (((.(((....)))))) | 50.1 | -24.4
GATCATCGTATGATC ((((((...)))))) | 48.5 | -32.8
GGCAACGCGAAAGCGGCC (((..(((....)))))) | 59.7 | -19.8
GACCCTGGAAACGGGGTC (((((.(....).))))) | 57.6 | -40.3
GAGTGCGGAAACGCATTC ((.((((....)))).)) | 51.9 | -23.8
GCTCTGCGAAAGCTTAGC (((..((....))..))) | 44.2 | -18.5
GTGAATCGAAAGATCCAC (((.(((....))).))) | 43.4 | -27.7
GTGCTCGAAAGAGCTCAC ((((((....)))..))) | 42.8 | -10.8
GATCGGGCCACCGATC ((((((....)))))) | 67.5 | -39.5
AAATCGAAAGATTT (((((....))))) | 46.6 | -13.6
CGCAGCGGAAACGCCGCG (((.(((....))).))) | 58 | -34

Sequence | Tm [1] [°C] | folding enthalpy [2] [kcal/mol]
GATCACGAAAGTGCATC ((((((....))).))) | 42.8 | -21.4
GATCGGAGGGCCGATC ((((((....)))))) | 55.1 | -37.3
GCTTACGAAAGTAATAGC ((((((....)))..))) | 38.6 | -17.8
GATCCGAAGACGGATC ((((((....)))))) | 54.7 | -37
GTTCTCGGAAACGAGGAC ((.((((....)))).)) | 52 | -28.7
GGAGTGACGAAAGTCTCC (((..(((....)))))) | 38.8 | -18
GCGGTGCGAAAGCCCTGC ((.(.((....)).).)) | 49.5 | -21.2
GATCCCATGAGGGATC ((((((....)))))) | 61.4 | -30.3
GCTAGGCGAAAGCTAAGC (((..((....))..))) | 48.7 | -18.6
GTACTCGAAAGAGTATAC ((((((....)))..))) | 39.3 | -13.3
GTGCAACGAAAGTTTCAC (((.(((....))).))) | 41 | -21.4
GTCAGACGAAAGTCGAC (((.(((....)))))) | 51.9 | -31.5
GATCACATTTGTGATC ((((((....)))))) | 59.3 | -40.8
GCGCTCGAAAGAGTCGC ((((((....))).))) | 57.7 | -30.6
GCCTCGCGAAAGCCACGC ((.(.((....)).).)) | 20.5 | -6.05
GGTCAGGGAAACCTGGCC ((.((((....)))).)) | 57.5 | -42.2
GTACACGAAAGTGATAC ((((((....))).))) | 40.1 | -17.1
GCACTGCGAAAGCCGAGC ((.(.((....)).).)) | 38.8 | -20.2
GCGCCTCGAAAGAGTCGC (((.(((....))).))) | 58.7 | -38.3
GATCGAGACCTCGATC ((((((....)))))) | 56.7 | -44.3
GTACTCGGAAACGAATAC (((.(((....))).))) | 33.5 | -17.8
GATCGACGCGTCGATC ((((((....)))))) | 68.2 | -52.3
GATCTCTAATGAGATC ((((((....)))))) | 49.9 | -46.5
